Data taken from ChEMBL document CHEMBL1649444, “Omeprazole antagonizes virulence and inflammation in Salmonella enterica-infected RAW264.7 cells” (Antimicrob Agents Chemother, 2009).
The source made the active and inactive calls. No cut-off for these calls is given here.

How the values were obtained:
RAW264.7 [1] = experiment: Cytotoxicity against mouse RAW264.7 cells assessed as change vacuolar pH at 200 uM using acridine orange stain by fluorescent microscope; format: cell-based; details: raw264.7, 200 µM
Summary of the method: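 RAW264.7 cells treated with compound, then stained with acridine orange, whose fluorescence shifts upon protonation. Intravacuolar orange staining scored by fluorescence microscopy as acidified vacuoles.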

Salmonella typhimurium [2] = experiment: Antimicrobial activity against Salmonella enterica Typhimurium 14028 infected in RAW 264.7 cells assessed as […] nitric oxide production in infected cells at 100 nM; format: functional, organism-based; details: Salmonella enterica subsp. enterica serovar Typhimurium
Summary of the method: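 Nonactivated RAW264.7 cells infected with opsonized (10% preimmune BALB/c serum, 30 min, 37°C) noninvasive-grown S. Typhimurium 14028 at MOI 10; cells pretreated 30 min before infection, then fresh medium. 1 h infection, 45 min gentamicin 50 μg/ml, then 10 μg/ml maintenance. NO measured as nitrite in medium by Griess reagent, OD 525 nm against sodium nitrite standards.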

RAW264.7 [3] = experiment: Induction of apoptosis in mouse RAW264.7 cells assessed as early apoptotic cells at 100 nM after 16 hrs using annexin V-propidium iodide staining by flow cytometry; format: cell-based; details: raw264.7, 16 h, 0.1 µM
Summary of the method: (§1)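 RAW264.7 cells cultured with compound for 16 h, DMSO as control. Cells stained with annexin V-FITC plus propidium iodide and analysed by flow cytometry. Populations given as percentages of all cells counted, with standard deviations.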

RAW264.7 [4] = experiment: Cytotoxicity against mouse RAW264.7 cells at 100 nM by LDH release assay; format: cell-based; details: raw264.7, 0.1 µM
Summary of the method: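 RAW264.7 cells cultured with compound for 16 h. LDH released into the culture medium measured chromogenically with a cytotoxicity detection kit. Triplicates, repeated at least twice; paired t test.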

RAW264.7 [5] = experiment: Induction of apoptosis in mouse RAW264.7 cells assessed as necrotic cells at 100 nM after 16 hrs using annexin V-propidium iodide staining by flow cytometry; format: cell-based; details: raw264.7, 16 h, 0.1 µM; summary of the method: as §1
RAW264.7 [6] = experiment: Induction of apoptosis in mouse RAW264.7 cells assessed as late apoptotic cells at 100 nM after 16 hrs using annexin V-propidium iodide staining by flow cytometry; format: cell-based; details: raw264.7, 16 h, 0.1 µM; summary of the method: as §1
Salmonella typhimurium [7] = experiment: Bactericidal activity against Salmonella enterica Typhimurium 14028 infected in RAW 264.7 cells assessed as decrease in bacterial growth yield at 100 nM after 16 hrs postinfection by flow cytometry in presence of 10 ug/ml of intracellular replication inhibitor tetracycline; format: functional, organism-based; details: Salmonella enterica subsp. enterica serovar Typhimurium
Salmonella typhimurium [8] = experiment: Antimicrobial activity against Salmonella enterica Typhimurium 14028 infected in RAW 264.7 cells assessed as inhibition of bacterial replication at 100 nM treated 30 mins before infection measured after 2 to 16 hrs postinfection by flow cytometry; format: functional, organism-based; details: Salmonella enterica subsp. enterica serovar Typhimurium
Salmonella typhimurium [9] = experiment: Antimicrobial activity against Salmonella enterica Typhimurium 14028 infected in RAW 264.7 cells assessed as decrease in IL-6 secretion from infected cells at 200 uM after 16 hrs postinfection by ELISA relative to untreated control; format: functional, organism-based; details: Salmonella enterica subsp. enterica serovar Typhimurium
Salmonella typhimurium [10] = experiment: Antimicrobial activity against Salmonella enterica Typhimurium 14028 infected in RAW 264.7 cells assessed as growth inhibition at 200 uM treated 3 hr before infection measured after 16 hrs of postinfection by flow cytometry; format: functional, organism-based; details: Salmonella enterica subsp. enterica serovar Typhimurium
Salmonella typhimurium [11] = experiment: Antimicrobial activity against Salmonella enterica Typhimurium 14028 infected in RAW 264.7 cells assessed as delayed degradation of IkappaB-alpha in infected cells at 200 uM after 40 mins postinfection by Immunoblotting relative to untreated control; format: functional, organism-based; details: Salmonella enterica subsp. enterica serovar Typhimurium
Salmonella typhimurium [12] = experiment: Antimicrobial activity against Salmonella enterica Typhimurium 14028 infected in RAW 264.7 cells assessed as inhibition of inducible nitric oxide synthase expression in infected cells at 200 uM by Immunoblotting relative to untreated control; format: functional, organism-based; details: Salmonella enterica subsp. enterica serovar Typhimurium
RAW264.7 [13] = experiment: Induction of apoptosis in mouse RAW264.7 cells assessed as early apoptotic cells at 200 uM after 16 hrs using annexin V-propidium iodide staining by flow cytometry; format: cell-based; details: raw264.7, 16 h
Summary of the method: (§2)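 RAW264.7 cells kept 16 h with or without compound in DMSO. Cells stained with annexin V-FITC plus propidium iodide and analysed by flow cytometry. Populations given as percent of all cells counted, with standard deviations.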

Salmonella typhimurium [14] = experiment: Antimicrobial activity against Salmonella enterica Typhimurium 14028 infected in RAW 264.7 cells assessed as decrease in segregation of plasmid at 200 uM; format: functional, organism-based; details: Salmonella enterica subsp. enterica serovar Typhimurium
Salmonella typhimurium [15] = experiment: Antimicrobial activity against sseF gene-deficient Salmonella enterica Typhimurium 14028 infected in RAW 264.7 cells assessed as growth inhibition at 200 uM after 2 to 16 hrs postinfection by viable counting relative to untreated control
Salmonella typhimurium [16] = experiment: Antimicrobial activity against Salmonella enterica Typhimurium 14028 infected in RAW 264.7 cells assessed as growth inhibition at 200 uM treated 4 hr postinfection measured after 16 hrs of postinfection by flow cytometry; format: functional, organism-based; details: Salmonella enterica subsp. enterica serovar Typhimurium
Salmonella typhimurium [17] = experiment: Antimicrobial activity against sifA gene-deficient Salmonella enterica Typhimurium 14028 infected in RAW 264.7 cells assessed as growth inhibition at 200 uM after 2 to 16 hrs postinfection by flow cytometry relative to untreated control; format: functional, organism-based; details: Salmonella enterica subsp. enterica serovar Typhimurium
Salmonella typhimurium [18] = experiment: Bacteriostatic activity against Salmonella enterica Typhimurium 14028 infected in RAW 264.7 cells assessed as decrease in bacterial growth yield at 200 uM after 16 hrs postinfection by flow cytometry; format: functional, organism-based; details: Salmonella enterica subsp. enterica serovar Typhimurium
Salmonella typhimurium [19] = experiment: Antimicrobial activity against Salmonella enterica Typhimurium 14028 infected in RAW 264.7 cells assessed as decrease in bacterial growth yield at 200 uM after 16 hrs postinfection by flow cytometry in presence of 10 ug/ml of intracellular replication inhibitor tetracycline; format: functional, organism-based; details: Salmonella enterica subsp. enterica serovar Typhimurium
Salmonella typhimurium [20] = experiment: Antimicrobial activity against sseG gene-deficient Salmonella enterica Typhimurium 14028 infected in RAW 264.7 cells assessed as growth inhibition at 200 uM after 2 to 16 hrs postinfection by flow cytometry relative to untreated control; format: functional, Salmonella enterica subsp. enterica serovar Typhimurium
Salmonella typhimurium [21] = experiment: Antimicrobial activity against Salmonella enterica Typhimurium 14028 infected in RAW 264.7 cells assessed as decrease in TNF-alpha secretion from infected cells at 200 Um after 16 hrs postinfection by ELISA relative to untreated control; format: functional, organism-based; details: Salmonella enterica subsp. enterica serovar Typhimurium
Salmonella typhimurium [22] = experiment: Antimicrobial activity against Salmonella enterica Typhimurium 14028 infected in RAW 264.7 cells assessed as growth inhibition at 200 uM treated 6 hr postinfection measured after 16 hrs of postinfection by flow cytometry; format: functional, organism-based; details: Salmonella enterica subsp. enterica serovar Typhimurium
Salmonella typhimurium [23] = experiment: Antimicrobial activity against Salmonella enterica Typhimurium 14028 infected in RAW 264.7 cells assessed as delayed degradation of IkappaB-alpha in infected cells at 200 uM after 20 mins postinfection by Immunoblotting relative to untreated control; format: functional, organism-based; details: Salmonella enterica subsp. enterica serovar Typhimurium
RAW264.7 [24] = experiment: Induction of apoptosis in mouse RAW264.7 cells assessed as necrotic cells at 200 uM after 16 hrs using annexin V-propidium iodide staining by flow cytometry; format: cell-based; details: raw264.7, 16 h; summary of the method: as §2
Salmonella typhimurium [25] = experiment: bacteriostatic activity against Salmonella enterica Typhimurium 14028 infected in RAW 264.7 cells assessed as decrease intracellular bacteria at 200 uM after 16 hrs postinfection by GFP-based fluorescent reduction assay; format: functional, organism-based; details: Salmonella enterica subsp. enterica serovar Typhimurium
RAW264.7 [26] = experiment: Induction of apoptosis in mouse RAW264.7 cells assessed as late apoptotic cells at 200 uM after 16 hrs using annexin V-propidium iodide staining by flow cytometry; format: cell-based; details: raw264.7, 16 h; summary of the method: as §2
RAW264.7 [27] = experiment: Cytotoxicity against mouse RAW264.7 cells at 200 uM by LDH release assay; format: cell-based; details: raw264.7, 200 µM
Salmonella typhimurium [28] = experiment: Antimicrobial activity against ssaV gene-deficient Salmonella enterica Typhimurium 14028 infected in RAW 264.7 cells assessed as growth inhibition at 200 uM after 2 to 16 hrs postinfection by flow cytometry relative to untreated control; format: functional, organism-based; details: Salmonella enterica subsp. enterica serovar Typhimurium

In the case of `CO/C1=C\C(C)=C\[C@@H](C)[C@@H](O)[C@@H](C)C/C(C)=C/C=C/[C@H](OC)[C@@H]([C@@H](C)[C@@H](O)[C@H](C)[C@@]2(O)C[C@@H](O)[C@H](C)[C@@H](C(C)C)O2)OC1=O` [BAFILOMYCIN A1], the Activity (RAW264.7 [1]) is reported as “Toxic”, the Activity (Salmonella typhimurium [2]) is reported as “Active” and the Activity (RAW264.7 [3]) is reported as 29.2%. For the same compound, the Activity (RAW264.7 [4]) was “Toxic”, the Activity (RAW264.7 [5]) was 0.4% and the Activity (RAW264.7 [6]) was 31.5%. The Activity (Salmonella typhimurium [7]) was “Active” and the Activity (Salmonella typhimurium [8]) was “Active”.
`COc1ccc2[nH]c([S+]([O-])Cc3ncc(C)c(OC)c3C)nc2c1` (stereo not drawn) [OMEPRAZOLE] was tested, and the Activity (Salmonella typhimurium [9]) was “inactive”, the Activity (Salmonella typhimurium [10]) was “Active” and the Activity (Salmonella typhimurium [11]) was “inactive”. For the same compound, the Activity (Salmonella typhimurium [12]) was “inactive”, the Activity (RAW264.7 [13]) was 25.3% and the Activity (Salmonella typhimurium [14]) was “Active”. The “fold change (FC)” value (Salmonella typhimurium [15]) was 2, the Activity (Salmonella typhimurium [16]) was “Active” and the Activity (Salmonella typhimurium [17]) was “inactive”. The Activity (Salmonella typhimurium [18]) was “Active”, the Activity (Salmonella typhimurium [19]) was “inactive” and the “fold change (FC)” value (Salmonella typhimurium [20]) was 2. The Activity (Salmonella typhimurium [21]) was “inactive”, the Activity (Salmonella typhimurium [22]) was “Active” and the Activity (Salmonella typhimurium [23]) was “inactive”. For the same compound, the Activity (RAW264.7 [24]) was 0.1%, the Activity (Salmonella typhimurium [25]) was “Active” and the Activity (RAW264.7 [26]) was 15.8%. For the same compound, the Activity (RAW264.7 [27]) was “Non-toxic” and the Activity (Salmonella typhimurium [28]) was “inactive”.
